Experimental data taken from ChEMBL document CHEMBL1141650, “Antitumor polycyclic acridines. 20. Search for DNA quadruplex binding selectivity in a series of 8,13-dimethylquino[4,3,2-kl]acridinium salts: telomere-targeted agents” (J Med Chem, 2008).

Columns and labels:
Homo sapiens [1] = organism: Homo sapiens; experiment: Binding affinity to quadruplex human telomeric sequence d[AG3(TTAGGG3) by fluorescence titration method
How it was run: (§1)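 Fluorescence titration, read as ligand fluorescence quenching on DNA binding. Quadruplex was d[AG3(TTAGGG)3] and duplex ST-DNA. K came from a model fit to the titration data, and the ratio was taken as quadruplex K over duplex K.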

Homo sapiens [2] = organism: Homo sapiens; experiment: Stabilization of G-quadruplex in human cmyc Pu27 DNA sequence assessed as decrease in full length product at less than 1 uM by Taq polymerase arrest assay relative to G-quadruplex arrest; parameters: scale not given: the % may be the effect or the level left
How it was run: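 Taq polymerase arrest: the quadruplex-forming sequence sat in a cassette template, and a radiolabeled primer was extended by the polymerase. Full-length (77-mer) and arrest product bands were quantified and their ratio plotted against drug concentration. IC50 was the concentration giving 50% decrease in full-length product relative to arrest products.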

Homo sapiens [3] = organism: Homo sapiens; experiment: Binding affinity to quadruplex human telomeric sequence d[AG3(TTAGGG3) by surface plasmon resonance method
How it was run: (§2)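 SPR in 10 mM HEPES pH 7.4 with 200 mM KCl, 3 mM EDTA, 0.005% surfactant P20. Quadruplex was human telomeric d[AG3(TTAGGG)3] and duplex the alternating GC eight base pair hairpin d[(CG)8]. Equilibrium binding constants K were determined, and the ratio taken as quadruplex K over duplex K.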

[4] = Stability of F21T DNA quadruplex sequence d[G3(T2AG3)3] assessed as thermal denaturation by FRET analysis
How it was run: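 FRET melting of F21T, d[G3(T2AG3)3] labelled with 5′ fluorescein and 3′ tamra, with compound at 1 µM. Lithium chloride buffer held sodium at 10 mM. Tm was taken where normalized fluorescence equalled 0.5, and ∆Tm as the ligand-induced change.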

[5] = Binding affinity to duplex DNA d[(CG)8] by surface plasmon resonance method; how it was run: as §2
[6] = Ratio of binding constant K for G-quadruplex human telomeric sequence d[AG3(TTAGGG3) to binding constant K for duplex DNA d[(CG)8] by surface plasmon resonance method; how it was run: as §2
[7] = Inhibition of telomerase by TRAP assay
[8] = Selectivity index, ratio of GI50 for human NCI60 cells to IC50 for telomerase by TRAP assay; type: functional
[9] = Ratio of binding constant K for G-quadruplex human telomeric sequence d[AG3(TTAGGG3) to binding constant K for salmon testis duplex genomic DNA by fluorescence titration method; how it was run: as §1
Salmonidae [10] = experiment: Binding affinity to salmon testis duplex genomic DNA by fluorescence titration method; how it was run: as §1
[11] = Growth inhibition of human NCI60 cells after 2 days; type: functional
[12] = Binding affinity to poly[dG-dC]2 by UV titration
How it was run: (§3)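 UV absorbance titration following the bathochromic shift on duplex binding. Data were fitted to one binding mode or to two (strong Ks and weak Kw) modes.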

[13] = Binding affinity to poly[dA].poly[dT] by UV titration; how it was run: as §3
[14] = Binding affinity to poly[dG].poly[dC] by UV titration; how it was run: as §3
Salmonidae [15] = experiment: Binding affinity to salmon testis DNA by UV titration; how it was run: as §3
[16] = Binding affinity to poly[dA-dT]2 by UV titration; how it was run: as §3
Salmonidae [17] = experiment: Increase in melting temperature of salmon testis DNA

SMILES	K (Homo sapiens [1])	ΔTm [4]	IC50 [7]	Selectivity index [8]	Ratio [9]	K (Salmonidae [10])	GI50 ([11]; Homo sapiens, NCI60, 48 h)	further results
CC(=O)Nc1ccc2c3cccc4c3c([n+](C)c2c1)-c1ccccc1N4C.[I-]	3.7 10^5/M	10 °C	380 nM	32	5.9	0.63 10^5/M	–	Activity (Homo sapiens [2]): 50%; K (Homo sapiens [3]): 240 10^5/M; K [5]: 3.8 10^5/M; Ratio [6]: 63
COC(=O)/C=C/c1ccc2c(c1)N(C)c1cc(OC)cc3c1c-2[n+](C)c1ccccc31	–	–	–	–	–	–	4570 nM	–
CC(=O)OCCCc1cc2c3c([n+](C)c4ccc(CCCOC(C)=O)cc4c3c1)-c1ccccc1N2C	1.6 10^5/M	0.5 °C	–	–	1.7	0.94 10^5/M	–	K (Homo sapiens [3]): 2.4 10^5/M; K [5]: 1.7 10^5/M; Ratio [6]: 1.4
CN1c2ccccc2-c2c3c1cccc3c1ccc(NC(=O)C(F)(F)F)cc1[n+]2C.[I-]	6 10^5/M	–	310 nM	7	8.6	0.7 10^5/M	2200 nM	K (Homo sapiens [3]): 130 10^5/M; K [5]: 3.8 10^5/M; Ratio [6]: 34.2
Nc1ccc2c(c1)Nc1c3ccccc3nc3cccc-2c13	–	–	–	–	–	–	1480 nM	–
c1cc2c3c(c1)-c1cccc4nc5ccccc5c(c14)N3CC2	–	–	–	–	–	–	60 nM	–
COS(=O)(=O)[O-].Cc1ccc2c(c1)-c1c3c(cc(C)cc3c3cc(C)ccc3[n+]1C)N2C	–	7 °C	250 nM	1.6	–	2.4 10^5/M	–	Activity (Homo sapiens [2]): 50%; K (Homo sapiens [3]): 74 10^5/M; K [12]: 1.2 10^6/M; K [13]: 4 10^6/M; K [14]: 1 10^6/M; K (Salmonidae [15]): 8 10^6/M; K [5]: 5.4 10^5/M; Ratio [6]: 13.7; K [16]: 4 10^5/M
Cc1cc2c3c([n+](C)c4ccc(F)cc4c3c1)-c1cc(F)ccc1N2C	2.7 10^5/M	8 °C	330 nM	–	4.8	0.56 10^5/M	–	Activity (Homo sapiens [2]): 50%; K (Homo sapiens [3]): 110 10^5/M; K [12]: 6 10^6/M; K [13]: 8 10^4/M; K [14]: 1 10^6/M; Tm (Salmonidae [17]): 10.8 °C; K (Salmonidae [15]): 2 10^5/M; K [5]: 3.4 10^5/M; Ratio [6]: 32.3; K [16]: 6 10^5/M
COc1cc2c3c([n+](C)c4ccccc4c3c1)-c1ccc(Cl)cc1N2C	–	–	–	–	–	–	750 nM	–
CN1c2ccccc2-c2c3c1cccc3c1ccc(NC(=O)C(C)(C)C)cc1[n+]2C.[I-]	11 10^5/M	–	230 nM	14	9.2	1.2 10^5/M	3300 nM	–
CN1c2ccccc2-c2c3c1cccc3c1ccccc1[n+]2C.[I-]	0.91 10^5/M	2.8 °C	1550 nM	4.8	1.3	0.71 10^5/M	7580 nM	–
COc1cc2c3c([n+](C)c4ccc(Cl)cc4c3c1)-c1ccccc1N2C.[I-]	6.4 10^5/M	9 °C	280 nM	2.6	2.9	2.2 10^5/M	740 nM	–
CN(C)c1ccc2c3cccc4c3c([n+](C)c2c1)-c1ccccc1N4C	–	3.8 °C	–	–	–	–	280 nM	–
CNc1ccc2c3cccc4c3c([n+](C)c2c1)-c1ccccc1N4C	–	–	–	–	–	–	460 nM	–
CCOC(=O)Nc1ccc2c3cccc4c3c([n+](C)c2c1)-c1ccccc1N4C	–	–	–	–	–	–	660 nM	–
COS(=O)(=O)[O-].Cc1cc2c3c([n+](C)c4ccccc4c3c1)-c1ccccc1N2C	–	2 °C	740 nM	1.7	–	–	1290 nM	–
CCCCC(=O)Nc1ccc2c3cccc4c3c([n+](C)c2c1)-c1ccccc1N4C	–	–	–	–	–	–	1000 nM	–

SMILES	K (Homo sapiens [1])	ΔTm [4]	IC50 [7]	Selectivity index [8]	Ratio [9]	K (Salmonidae [10])	GI50 ([11]; Homo sapiens, NCI60, 48 h)	further results
COC(=O)CCCCC(=O)Nc1ccc2c3cccc4c3c([n+](C)c2c1)-c1ccccc1N4C.[I-]	10 10^5/M	–	210 nM	27	14.7	0.68 10^5/M	6020 nM	–
c1ccc2c(c1)Nc1cccc3cc4[n+](c-2c13)CCC4	–	–	–	–	–	–	90 nM	–
CN1c2ccccc2-c2c3c1cccc3c1ccc(N(C)S(=O)(=O)c3ccc(F)cc3)cc1[n+]2C.[I-]	1.9 10^5/M	–	730 nM	14	2.3	0.83 10^5/M	10000 nM	K (Homo sapiens [3]): 48 10^5/M; K [5]: 17 10^5/M; Ratio [6]: 2.8
CCN1c2ccccc2-c2c3c1cc(C)cc3c1ccccc1[n+]2CC.[I-]	–	0 °C	2000 nM	0.6	–	–	1100 nM	–
Cc1cc2c3c([n+](C)c4ccc(Cl)cc4c3c1)-c1cc(Cl)ccc1N2C	–	–	–	–	–	–	4710 nM	–
CN1c2ccccc2-c2c3c1cccc3c1cc(Cl)ccc1[n+]2C.[I-]	6.7 10^5/M	5 °C	260 nM	12	6	1.1 10^5/M	3160 nM	–
CN1c2ccccc2-c2c3c1cc(/C=C/C(=O)N1CCOCC1)cc3c1cc(Cl)ccc1[n+]2C	–	–	–	–	–	–	12300 nM	–
CN1c2ccccc2-c2c3c1cccc3c1cc(/C=C/C(=O)N3CCOCC3)ccc1[n+]2C	3.2 10^5/M	4.5 °C	370 nM	–	10.3	0.31 10^5/M	67600 nM	Activity (Homo sapiens [2]): 50%; K (Homo sapiens [3]): 71 10^5/M; K [5]: 25 10^5/M; Ratio [6]: 2.8
CN1c2ccccc2-c2c3c1cccc3c1ccc(N)cc1[n+]2C.[I-]	–	–	1860 nM	1.9	–	–	3550 nM	–
CN1c2ccccc2-c2cccc3nc4ccccc4c1c23	–	–	–	–	–	–	320 nM	–
COc1cc2c3c([n+](C)c4ccccc4c3c1)-c1ccc(/C=C/C(=O)N3CCOCC3)cc1N2C (stereo in doubt; 9r)	–	–	–	–	–	–	–	GI50 [11]: 43600 nM
COc1cc2c3c([n+](C)c4ccccc4c3c1)-c1ccc(/C=C/C(=O)N3CCOCC3)cc1N2C (stereo in doubt; 9t)	–	–	–	–	–	–	–	GI50 [11]: > 100000 nM
CC(=O)Nc1ccc2c(c1)c1cccc3c1c([n+]2C)-c1ccccc1N3C.[I-]	3.1 10^5/M	–	410 nM	195	5.8	0.53 10^5/M	81300 nM	K (Homo sapiens [3]): 250 10^5/M; K [5]: 4.4 10^5/M; Ratio [6]: 57
CCCCCCCCCCCC(=O)Nc1ccc2c3cccc4c3c([n+](C)c2c1)-c1ccccc1N4C	–	–	–	–	–	–	540 nM	–
CN1c2ccccc2-c2c3c1cccc3c1ccc(NC(=O)c3ccccc3)cc1[n+]2C	–	–	–	–	–	–	6610 nM	–
COc1cc(NS(C)(=O)=O)ccc1Nc1c2ccccc2nc2ccccc12	–	0 °C	–	–	–	–	–	–
